ARNT TACC3 PPI: disruptors of ARNT/TACC3 protein interaction, primary screen, biochemical, AlphaScreen, single concentration; Transforming acidic coiled-coil-containing protein 3 (Homo sapiens), Q9Y6A5; AlphaScreen His-ARNT PAS-B/GST-TACC3 binding, luminescence; TACC3 fragment carries E629A point mutation; inhibition, % at 9.99 µM; actives 0.66% (n = 390,000);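 active = mean inhibition of replicates at least 50% and at least half of replicates each reaching 50%; inconclusive = half or more replicates reach 50% but mean below 50%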
SIRT5 block: SIRT5 desuccinylase inhibitors, primary screen, biochemical, fluorescence imaging, single point, set 5; NAD-dependent protein deacylase sirtuin-5, mitochondrial (Homo sapiens), Q9NXA8; Purified SirT5, succinyl-peptide AMC, trypsin-coupled fluorescence; inhibition, % at 15 µM; actives 1.1% (n = 330,000); in the data active = inhibition above about 15%; inconclusive = no clear call, values can overlap the other calls
Target sequence (Q9NXA8 whole entry, looked up): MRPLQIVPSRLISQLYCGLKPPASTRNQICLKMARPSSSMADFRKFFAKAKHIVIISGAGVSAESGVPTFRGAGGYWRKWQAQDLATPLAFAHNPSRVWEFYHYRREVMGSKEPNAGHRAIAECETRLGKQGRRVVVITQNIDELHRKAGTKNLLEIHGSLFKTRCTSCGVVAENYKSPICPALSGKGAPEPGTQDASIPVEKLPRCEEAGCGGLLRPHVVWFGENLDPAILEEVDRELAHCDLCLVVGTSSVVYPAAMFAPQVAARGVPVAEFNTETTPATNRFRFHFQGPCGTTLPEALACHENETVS
FGF22 binding: binders of human FGF22 protein, primary screen, FGF22 synaptogenesis inhibitor project, biophysical, thermal shift, single point; actives 1.5% (n = 340,000); activity (Tm shift, normalised), % at 9.99 µM; recombinant FGF22 thermal shift, SYPRO orange fluorescence; percent of sucrose octasulfate shift, DMSO zero;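 active = mean Tm shift, scaled 0 neutral to 100 positive control, at about 1.3% or above, every replicate too, limit read from the data; inconclusive = no clear call, values can overlap the other calls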
Target sequence (Q9HCT0 whole entry, looked up): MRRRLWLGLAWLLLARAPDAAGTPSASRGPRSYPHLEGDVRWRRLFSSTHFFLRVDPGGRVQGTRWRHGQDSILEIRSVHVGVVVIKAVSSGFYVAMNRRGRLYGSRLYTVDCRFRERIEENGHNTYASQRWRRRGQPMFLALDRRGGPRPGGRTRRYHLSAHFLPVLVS
XiGFP reactiv: activators of inactive X chromosome reactivation, primary screen, imaging, XiGFP fibroblasts, GFP high-content imaging, set 2; XiGFP mouse fibroblasts, % GFP-positive cells imaging, 3 d; cells co-treated with 5-aza-dC sensitizer; scaled so ellipticine positive control = 100%; activation, % at 7.58 µM; actives 0.055% (n = 360,000); AID 743238, 2013;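 active = mean normalized replicate activation at least 10% and every replicate at or above 10%; inconclusive = only one of the two criteria met; inactive = mean below 10% and not all replicates reach 10%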
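assay system = SV40-immortalized XiGFP fibroblast cells, line 68-5-11 | buffer or medium = DMEM plus 5-aza-dC sensitizer | doses = single-point pinned compound dosing | times = 3-day compound exposure, then 15 min fixation at room temperature | benchmarks = positive control ellipticine, 6 µM final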
DENV2 CPE: inhibitors of DENV2 cytopathic effect, primary screen, cell-based, plate reader, single concentration; DENV2-infected cells, cytopathic effect rescue; CPE inhibition, % at 9.99 µM; actives 1.7% (n = 350,000); in the data active = CPE inhibition above about 20%, passing the limit was not always enough; inconclusive = no clear call, values can overlap the other calls; tested in BHK-21 cells
FN deposit inh: inhibitors of fibronectin matrix deposition, primary screen, AH1F cells, Alexa488-fibronectin fluorescence, plate reader; AH1F fibroblasts, overnight; inhibition, % at 12.6 µM; actives 0.086% (n = 350,000);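 active = mean inhibition across replicates of 30% or more, regardless of how many single replicates reach that level; inconclusive = mean under 30% yet at least half of replicates reach 30%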
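Measured by – fluorescence 485/525 nm · System – AH1F fibroblast monolayer, labelled fibronectin deposition · Amount – 10000 cells per well · Buffer or medium – serum-reduced DMEM (2% serum) · Doses – single dose, pinned · Also added – fluorescent fibronectin at 24 nM final · Schedule – 1 h cell attachment, overnight exposure to compound and label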
A number is an active result; ! = not active in a repeat. The list is not random: actives were taken first. Their share in the collection is about 3.8%.

What do the screens show for `CN(C)c1ncc(S(=O)(=O)c2ccccc2)c(-c2ccccc2Cl)n1`?
ARNT TACC3 PPI: inactive; FN deposit inh: inactive

What do the screens show for `C[C@@H]1CN([C@H](C)CO)C(=O)c2cc(-c3ccc(C#N)cc3)cnc2O[C@@H]1CN(C)C(=O)c1ccccc1`?
ARNT TACC3 PPI: inactive; SIRT5 block: inactive; XiGFP reactiv: inactive; DENV2 CPE: inactive; FN deposit inh: inactive

Results for COc1cccc(N2CCc3c(C)nc4ccc(Cl)cc4c32)c1 ?
ARNT TACC3 PPI: inactive; SIRT5 block: inactive; FGF22 binding: inactive; XiGFP reactiv: inactive; DENV2 CPE: 41; FN deposit inh: inactive

Results for O=C(C[C@@H]1CC[C@@H](NC(=O)Cc2cccnc2)[C@H](CO)O1)Nc1ccc(-c2ccccc2)cc1 ?
ARNT TACC3 PPI: inactive; SIRT5 block: inactive; FGF22 binding: inactive; XiGFP reactiv: inactive; DENV2 CPE: inconclusive; FN deposit inh: inactive

How did CCCCN(C(=O)c1cc(-c2ccco2)nc2ccccc12)c1c(N)n(CCCC)c(=O)[nH]c1=O do in these assays?
ARNT TACC3 PPI: inactive; SIRT5 block: inactive; FGF22 binding: inactive; XiGFP reactiv: inactive; DENV2 CPE: 108.7

Results for O=C(Nc1ccc(F)cc1)N1CCCCN2[C@@H](CO)[C@H](c3ccc(-c4ccncc4)cc3)[C@@H]2C1 ?
ARNT TACC3 PPI: inactive; SIRT5 block: inactive; FGF22 binding: inactive; XiGFP reactiv: inactive; DENV2 CPE: 30

Results for O=C([C@@H]1N[C@@H]2c3ccc(-c4ccccc4)c(=O)n3C[C@@H]2[C@H]1CO)N1CCOCC1 ?
ARNT TACC3 PPI: inactive; SIRT5 block: inactive; FGF22 binding: inactive; XiGFP reactiv: inactive; DENV2 CPE: inactive

Results for COCC(C)n1c(SCC(=O)NC(=O)NCc2ccccc2)nc2ccccc2c1=O (configuration not stated) ?
ARNT TACC3 PPI: inactive; FGF22 binding: 44.4; XiGFP reactiv: inactive; DENV2 CPE: inactive; FN deposit inh: inactive

What do the screens show for `COCCNC(=O)C[C@@H]1C[C@H]2c3cc(N(C)C)ccc3O[C@H]2[C@@H](CO)O1`?
SIRT5 block: inactive; FGF22 binding: inactive; XiGFP reactiv: inactive; DENV2 CPE: inactive

Results for CN(C)c1ccc(/C=C(/C#N)C(=O)NCc2ccccc2)o1 ?
ARNT TACC3 PPI: inactive; XiGFP reactiv: 17; FN deposit inh: inactive

What do the screens show for `C[C@@H]1CN([C@H](C)CO)C(=O)c2cc(NC(=O)NC3CCCCC3)ccc2O[C@@H]1CN(C)C(=O)Nc1ccc(F)cc1`?
ARNT TACC3 PPI: inactive; SIRT5 block: inactive; FGF22 binding: inactive; XiGFP reactiv: inactive; DENV2 CPE: 40.1; FN deposit inh: inactive

What do the screens show for `O=S(=O)(c1cccc2cccnc12)N1CCN(c2ccccc2)CC1`?
ARNT TACC3 PPI: inactive; SIRT5 block: inactive; FGF22 binding: inactive; DENV2 CPE: inactive

What do the screens show for `Cc1cc(OC(C)C(=O)NCCCN2CCOCC2)ccc1Cl` (configuration not stated)?
ARNT TACC3 PPI: inactive; SIRT5 block: inactive; FGF22 binding: inactive; XiGFP reactiv: inactive; DENV2 CPE: inactive; FN deposit inh: inactive

Results for C[C@@H]1CN([C@@H](C)CO)C(=O)c2cc(C3=CCCC3)cnc2O[C@@H]1CN(C)Cc1ccccc1C(=O)O ?
ARNT TACC3 PPI: inactive; SIRT5 block: inactive; FGF22 binding: inactive; XiGFP reactiv: inactive; DENV2 CPE: inactive; FN deposit inh: inactive

What do the screens show for `COc1ccc(S(=O)(=O)N(C)C[C@H]2OCCCC[C@@H](C)Oc3ccc(NS(=O)(=O)c4cn(C)cn4)cc3C(=O)N([C@@H](C)CO)C[C@H]2C)cc1`?
ARNT TACC3 PPI: inactive; SIRT5 block: 16; FGF22 binding: inactive; XiGFP reactiv: inactive; DENV2 CPE: inactive; FN deposit inh: inactive

How did COc1ccc(S(=O)(=O)Nc2ccc3c(c2)CC(=O)N([C@H](C)CO)C[C@H](C)[C@@H](CN(C)Cc2ccc(C(F)(F)F)cc2)O3)cc1 do in these assays?
ARNT TACC3 PPI: inactive; SIRT5 block: 26; FGF22 binding: inactive; DENV2 CPE: inactive

How did CCN(CC)CC(C)(C)C(=O)/C=C/c1ccc(/C=C/C(=O)C(C)(C)CN(CC)CC)cc1 do in these assays?
ARNT TACC3 PPI: inactive; SIRT5 block: inactive; FGF22 binding: inactive; XiGFP reactiv: inactive; DENV2 CPE: inactive; FN deposit inh: 46

What do the screens show for `COc1ccc(C#Cc2ccc3c(c2)O[C@H](CN(C)S(=O)(=O)c2ccccc2F)[C@H](C)CN([C@H](C)CO)S3(=O)=O)cc1`?
ARNT TACC3 PPI: inactive; SIRT5 block: 15.5!; FGF22 binding: inactive; XiGFP reactiv: inactive; DENV2 CPE: inactive; FN deposit inh: inactive

How did O=C(NC1CCCCC1c1ccccc1)c1ccccc1 (configuration not stated) do in these assays?
ARNT TACC3 PPI: inactive; FGF22 binding: 43.6; XiGFP reactiv: inactive; DENV2 CPE: inactive; FN deposit inh: inactive

Results for C[C@@H]1CCCCO[C@H](CN(C)C(=O)Nc2ccc(C(F)(F)F)cc2)[C@@H](C)CN([C@H](C)CO)C(=O)c2cc(NS(=O)(=O)c3ccc(F)cc3)ccc2O1 ?
ARNT TACC3 PPI: inactive; SIRT5 block: inactive; FGF22 binding: inactive; XiGFP reactiv: inactive; DENV2 CPE: 21; FN deposit inh: inactive

Results for CCOC(=O)CSc1nnc(CNC(=O)c2ccc(S(=O)(=O)N(C)C)cc2)n1C ?
ARNT TACC3 PPI: inactive; SIRT5 block: inactive; FGF22 binding: inactive; XiGFP reactiv: inactive; DENV2 CPE: inactive; FN deposit inh: inactive

What do the screens show for `C[C@H](CO)N1C[C@H](C)[C@@H](CN(C)Cc2ccc(C(F)(F)F)cc2)Oc2c(NC(=O)c3ccc(-c4nccs4)cc3)cccc2C1=O`?
ARNT TACC3 PPI: inactive; SIRT5 block: inactive; FGF22 binding: inactive; XiGFP reactiv: inactive; DENV2 CPE: inactive

Results for N#C[C@H]1[C@H](c2ccccc2-c2ccccc2F)[C@@H](CO)N1C(=O)C1CC1 ?
FGF22 binding: inactive; XiGFP reactiv: inactive; DENV2 CPE: 22; FN deposit inh: inactive

Results for C[C@@H]1CN([C@H](C)CO)C(=O)Cc2cc(NS(=O)(=O)c3ccc(Cl)cc3)ccc2O[C@@H]1CN(C)C(=O)Nc1ccccc1 ?
ARNT TACC3 PPI: inactive; SIRT5 block: inactive; FGF22 binding: inactive; XiGFP reactiv: inactive; DENV2 CPE: 27

What do the screens show for `CCN(CC)CCN1C(=O)C(=O)/C(=C(/O)c2ccc(S(=O)(=O)N3CCOCC3)cc2)C1c1ccc(C)cc1` (configuration not stated)?
ARNT TACC3 PPI: inactive; SIRT5 block: inactive; FGF22 binding: 44.2; XiGFP reactiv: inactive; DENV2 CPE: inactive; FN deposit inh: inactive

What do the screens show for `O=C1CCCc2nc(N3CCN(c4ccccc4)CC3)ncc21`?
ARNT TACC3 PPI: inactive

What do the screens show for `C[C@H](CO)N1C[C@H](C)[C@@H](CN(C)C(=O)CN(C)C)Oc2cc(-c3cccnc3)ccc2S1(=O)=O`?
ARNT TACC3 PPI: inactive; SIRT5 block: inactive; FGF22 binding: inactive; XiGFP reactiv: inactive; DENV2 CPE: inactive; FN deposit inh: inactive

How did COCc1cn(CC[C@@H]2CC[C@H](NC(=O)Nc3ccc(Cl)cc3)[C@H](CO)O2)nn1 do in these assays?
ARNT TACC3 PPI: inactive; SIRT5 block: inactive; FGF22 binding: inactive; XiGFP reactiv: inactive; DENV2 CPE: inactive

Source: PubChem BioAssay
